Test results published in ChEMBL document CHEMBL2040744, “Phenanthrene derivatives from Cymbidium Great Flower Marie Laurencin and their biological activities” (J Nat Prod, 2012).
Values after ≈ are worked out from the molar mass of the structure shown.

Legend:
[1] = tested on: Bacillus subtilis; assay: Antibacterial activity against Bacillus subtilis NBRC 3134 after overnight incubation by microdilution method; type: functional
Procedure, shortened: (§1)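 Broth microdilution MIC. Strains were first grown on YP agar (1% polypeptone, 0.2% yeast extract, 0.1% MgSO4·7H2O, 6% agar) for 12 h, B. subtilis at 37 °C and K. pneumoniae at 27 °C. Samples came from a 10 mg/mL DMSO stock, serially diluted in 96-well plates of strain in YP medium, then incubated overnight at 37 °C. Ampicillin served as reference.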

[2] = tested on: HL-60; assay: Cytotoxicity against human HL60 cells after 72 hrs by WST8 assay; type: functional, cell-based; conditions: HL-60, 72 h
Procedure, shortened: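 HL-60 cells were kept in RPMI-1640 with 10% FBS at 37 °C under 5% CO2. Cells were seeded at 5 × 10^3 per well and preincubated 2 h, then exposed to compound in medium for 72 h. WST-8 was added for a further 3 h, and formazan absorbance was read at 450 nm to give IC50.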

[3] = tested on: Klebsiella pneumoniae; assay: Antibacterial activity against Klebsiella pneumoniae NBRC 3512 after overnight incubation by microdilution method; type: functional; procedure, shortened: as §1

| MIC [1] | SMILES | IC50 [2] | MIC [3] |
| --- | --- | --- | --- |
| 52.8 µM (≈ 15 µg/mL) | COc1ccc2c(ccc3cc(OC)c(O)c(OC)c32)c1 | 19.3 µM |  |
|  | COc1ccc2c(c1)CCc1cc(OC)c(O)c(OC)c1-2 | 31.8 µM |  |
| 0.36 µM (≈ 0.126 µg/mL) | CC1(C)S[C@@H]2[C@H](NC(=O)[C@H](N)c3ccccc3)C(=O)N2[C@H]1C(=O)O [AMPICILLIN] |  | 107 µM (≈ 37.5 µg/mL) |
| 4.88 µM (≈ 1.25 µg/mL) | COC1=CC(=O)C2=C(CCc3cccc(O)c32)C1=O [EPHEMERANTHOQUINONE B] | 2.8 µM |  |
|  | COc1c(O)cc2c(c1OC)-c1ccc(O)cc1CC2 [ERIANTHRIDIN] | 44.6 µM |  |
|  | COc1cc2c(c(OC)c1O)-c1c(O)cccc1CC2 [MARYLAURENCINOLS A] | 96.8 µM |  |
| 65.1 µM (≈ 18.8 µg/mL) | COc1c(O)c2c(c(OC)c1O)-c1c(O)cccc1CC2 [MARYLAURENCINOLS B] | 174 µM |  |
|  | COc1cc2c(c(O[C@@H]3O[C@H](CO)[C@@H](O)[C@H](O)[C@H]3O)c1O)-c1c(O)cccc1CC2 [MARYLAURENCINOSIDE A] | 52.4 µM |  |
|  | CO[C@@]12[C@H](COC(N)=O)C3=C(C(=O)C(C)=C(N)C3=O)N1C[C@@H]1N[C@@H]12 [MITOMYCIN] | 0.1 µM |  |

| SMILES | MIC [1] | IC50 [2] | MIC [3] |
| --- | --- | --- | --- |
| COc1cc2ccc3cc(O)ccc3c2c(OC)c1O | 185 µM (≈ 50.1 µg/mL) | 34.2 µM |  |
| COc1cc2ccc3c(OC)c(O)ccc3c2c(OC)c1O | 250 µM (≈ 75.1 µg/mL) | 103 µM |  |
| COc1cc2ccc3cccc(O)c3c2c(OC)c1O [BULBOPHYLLANTHRIN] | 185 µM (≈ 50.1 µg/mL) | 52.4 µM | 185 µM (≈ 50.1 µg/mL) |
